Measurements as given in ChEMBL document CHEMBL2034817, “Synthesis and evaluation of 4- and 5-pyridazin-3-one phenoxypropylamine analogues as histamine-3 receptor antagonists” (Bioorg Med Chem, 2012).
Calls of active or inactive are those of the source. The rule behind the calls is not given here.

Columns and labels:
Histamine H3 receptor [1] = molecular target: Histamine H3 receptor (Rattus norvegicus, UniProt Q9QYN8); assay: Displacement of [3H]-Nalpha-methylhistamine from rat histamine H3 receptor expressed in CHO-A3 cells after 4 hrs by scintillation proximity assay; assay type: cell-based
In short: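 Rat H3 receptor in pIRES-neo3 stably transfected into CHO-A3 cells, clonally selected; washed membranes in Tris–HCl pH 7.4, 5 mM MgCl2, 0.1% BSA, 10 µg protein/well; ~1 nM final [3H]-N-alpha-methylhistamine, compounds 0.01 nM–30 µM, SPA beads, 4 h room temperature, dark; nonspecific with 10 µM clobenpropit; scintillation counting.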

Rattus norvegicus [2] = assay: Antidipsogenic activity in ip dosed Harlan Long Evans rat assessed as inhibition of RAMH-induced water drinking; assay type: functional
In short: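 Water drinking for 30 min beginning 20 min after RAMH (10 mg/kg ip); test compound in saline given beforehand. Per-rat percent inhibition normalized to RAMH group mean drinking; group means compared by one-way ANOVA with Dunnett's test versus RAMH group.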

Rattus norvegicus [3] = assay: Wake promoting activity in rat assessed as cumulative wake time at 10 mg/kg, ip after 4 hrs (reference value: 76+/-6 mins); assay type: functional; conditions: route intraperitoneal
Rattus norvegicus [4] = assay: Toxicity in rat assessed as rat assessed as adverse EEG activity up to 30 mg/kg, ip; assay type: organism-based; parameters: dose 30 mg/kg, route intraperitoneal; conditions: in vivo
In short: (§1)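 Rats implanted for chronic EEG/EMG recording, dosed ip up to 30 mg/kg; EEG monitored for adverse activity, and sleep after the wake period scored for rebound up to 22 h post-dose.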

[5] = Cmax in Sprague-Dawley rat at 5 mg/kg, po; assay type: ADME, organism-based; parameters: dose 5 mg/kg, route oral; conditions: in vivo
In short: (§2)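 Adult male Sprague–Dawley rats (275–350 g). iv dosing via lateral tail vein (3% DMSO/30% Solutol/67% PBS or 100% saline); oral gavage after overnight fast (Tween 80/propylene carbonate/propylene glycol, saline, or 2% HCl–water). Seven serial tail-vein blood samples over 6 or 24 h; plasma protein-precipitated with acetonitrile, LC–MS/MS; noncompartmental parameters.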

Histamine H3 receptor [6] = molecular target: Histamine H3 receptor (Homo sapiens, UniProt Q9Y5N1); assay: Displacement of [3H]-Nalpha-methylhistamine from human histamine H3 receptor expressed in CHO cells after 4 hrs by scintillation proximity assay; assay type: cell-based
In short: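 Membranes from CHO cells stably expressing human H3 receptor, in 50 mM Tris–HCl pH 7.4, 5 mM MgCl2, 0.1% BSA, 10 µg protein/well; ~1 nM final [3H]-N-alpha-methylhistamine; compounds 0.01 nM–30 µM; SPA beads; 4 h room temperature, dark; nonspecific binding with 10 µM clobenpropit; scintillation counting. Assay-to-assay variation typically within 2.5-fold.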

[7] = molecular target: Histamine H3 receptor (Rattus norvegicus) (UniProt Q9QYN8); assay: Inverse agonist activity at histamine H3 receptor on rat cortex membrane by [35S]GTPgammaS binding assay; assay type: functional
[8] = Plasma protein binding in mouse at 5 uM after 1 hr by LC-MS/MS analysis; assay type: ADME, cell-free; conditions: read-out: PPB (converted)
[9] = Solubility of the compound in water; assay type: physicochemical; conditions: buffer
Rattus norvegicus [10] = assay: Toxicity in rat assessed as rat assessed as sleep rebound up to 30 mg/kg, ip up to 22 hrs; assay type: organism-based; parameters: dose 30 mg/kg, route intraperitoneal; conditions: in vivo; in short: as §1
[11] = AUC (0 to t) in Sprague-Dawley rat at 5 mg/kg, po; assay type: ADME, organism-based; parameters: dose 5 mg/kg, route oral; conditions: plasma; in short: as §2
Caco-2 = assay: Permeability across human Caco2 cells; assay type: ADME, cell-based
[12] = Ratio of drug level in brain to plasma in Sprague-Dawley rat at 5 mg/kg, po at 6 hrs; assay type: ADME, organism-based; parameters: dose 5 mg/kg, route oral; conditions: read-out: BPR
In short: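 Brain-to-plasma ratio from the 6 h time point after 5 mg/kg po dosing in Sprague–Dawley rats; plasma drug measured by LC–MS/MS after acetonitrile protein precipitation.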

[13] = Plasma protein binding in human at 5 uM after 1 hr by LC-MS/MS analysis; assay type: ADME, cell-free; conditions: read-out: PPB (converted)
[14] = molecular target: Histamine H3 receptor (Rattus norvegicus) (UniProt Q9QYN8); assay: Antagonist activity at histamine H3 receptor on rat cortex membrane by [35S]GTPgammaS binding assay; assay type: functional, tissue-based
[15] = Plasma protein binding in rat at 5 uM after 1 hr by LC-MS/MS analysis; assay type: ADME, cell-free; conditions: read-out: PPB (converted)
Salmonella typhimurium = assay: Genotoxicity against Salmonella typhimurium by AMES test; assay type: toxicity, organism-based; conditions: salmonella enterica subsp. enterica serovar typhimurium
[16] = Oral bioavailability in Sprague-Dawley rat at 5 mg/kg; assay type: ADME, organism-based; conditions: in vivo; in short: as §2
Rattus norvegicus [17] = assay: Wake promoting activity in ip dosed rat assessed as increased wake activity after 4 hrs; assay type: functional, organism-based
[18] = Fraction unbound in rat brain homogenate; assay type: ADME, tissue-based
Rattus norvegicus [19] = assay: Wake promoting activity in rat assessed as cumulative wake time at 30 mg/kg, ip after 4 hrs (reference value: 76+/-6 mins); assay type: functional; conditions: route intraperitoneal
[20] = Clearance in Sprague-Dawley rat at 1 mg/kg, iv; assay type: ADME, organism-based; parameters: dose 1 mg/kg, route intravenous; conditions: in vivo; in short: as §2
[21] = molecular target: Voltage-gated inwardly rectifying potassium channel KCNH2 (Homo sapiens, UniProt Q12809); assay: Inhibition of human ERG by patch clamp assay
In short: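 hERG inhibition measured in a patch clamp assay.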

[22] = Plasma protein binding in dog at 5 uM after 1 hr by LC-MS/MS analysis; assay type: ADME, cell-free, Canis lupus familiaris; conditions: read-out: PPB (converted)
Cytochrome P450 1A2 = molecular target: T1, Cytochrome P450 1A2 (Homo sapiens, UniProt P05177); assay: Inhibition of CYP1A2; assay type: ADME
T1 sequence (P05177 whole entry): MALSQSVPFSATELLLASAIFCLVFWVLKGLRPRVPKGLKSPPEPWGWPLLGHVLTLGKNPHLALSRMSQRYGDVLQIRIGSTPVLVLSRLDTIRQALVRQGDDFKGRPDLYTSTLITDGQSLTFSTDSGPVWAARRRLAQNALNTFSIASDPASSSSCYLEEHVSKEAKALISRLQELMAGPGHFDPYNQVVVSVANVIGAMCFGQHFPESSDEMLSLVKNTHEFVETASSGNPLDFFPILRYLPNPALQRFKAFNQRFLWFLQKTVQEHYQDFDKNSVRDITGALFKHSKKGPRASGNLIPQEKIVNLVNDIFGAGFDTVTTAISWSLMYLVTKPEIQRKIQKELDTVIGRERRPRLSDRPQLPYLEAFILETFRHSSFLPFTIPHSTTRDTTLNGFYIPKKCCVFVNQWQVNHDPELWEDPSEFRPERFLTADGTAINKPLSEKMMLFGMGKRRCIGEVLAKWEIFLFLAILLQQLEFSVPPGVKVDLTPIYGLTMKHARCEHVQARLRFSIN

[23] = Half life in human liver microsomes; assay type: ADME, Microsome
Histamine H2 receptor = Histamine H2 receptor (Homo sapiens, UniProt P25021); assay: Binding affinity to human histamine H2 receptor
[24] = Half life in rat liver microsomes; assay type: ADME, Microsome
[25] = Volume of distribution in Sprague-Dawley rat at 1 mg/kg, iv; assay type: ADME, organism-based; parameters: dose 1 mg/kg, route intravenous; conditions: in vivo; in short: as §2
[26] = Half life in Sprague-Dawley rat at 1 mg/kg, iv; assay type: ADME, organism-based; parameters: dose 1 mg/kg, route intravenous; conditions: in vivo; in short: as §2
Cytochrome P450 2C19 = Cytochrome P450 2C19 (Homo sapiens, UniProt P33261); assay: Inhibition of CYP2C19; assay type: ADME
Cytochrome P450 2C9 = Cytochrome P450 2C9 (Homo sapiens, UniProt P11712); assay: Inhibition of CYP2C9; assay type: ADME
Histamine H4 receptor = Histamine H4 receptor (Homo sapiens, UniProt Q9H3N8); assay: Binding affinity to human histamine H4 receptor
Cytochrome P450 3A4 = Cytochrome P450 3A4 (Homo sapiens, UniProt P08684); assay: Inhibition of CYP3A4; assay type: ADME
Histamine H1 receptor = Histamine H1 receptor (Homo sapiens, UniProt P35367); assay: Binding affinity to human histamine H1 receptor
[27] = Half life in monkey liver microsomes; assay type: ADME, Macaca mulatta, Microsome; conditions: rhesus monkey
[28] = Half life in mouse liver microsomes; assay type: ADME, Microsome
Cytochrome P450 2D6 = Cytochrome P450 2D6 (Homo sapiens, UniProt P10635); assay: Inhibition of CYP2D6; assay type: ADME
Sequence of Cytochrome P450 2D6 (P10635 whole entry): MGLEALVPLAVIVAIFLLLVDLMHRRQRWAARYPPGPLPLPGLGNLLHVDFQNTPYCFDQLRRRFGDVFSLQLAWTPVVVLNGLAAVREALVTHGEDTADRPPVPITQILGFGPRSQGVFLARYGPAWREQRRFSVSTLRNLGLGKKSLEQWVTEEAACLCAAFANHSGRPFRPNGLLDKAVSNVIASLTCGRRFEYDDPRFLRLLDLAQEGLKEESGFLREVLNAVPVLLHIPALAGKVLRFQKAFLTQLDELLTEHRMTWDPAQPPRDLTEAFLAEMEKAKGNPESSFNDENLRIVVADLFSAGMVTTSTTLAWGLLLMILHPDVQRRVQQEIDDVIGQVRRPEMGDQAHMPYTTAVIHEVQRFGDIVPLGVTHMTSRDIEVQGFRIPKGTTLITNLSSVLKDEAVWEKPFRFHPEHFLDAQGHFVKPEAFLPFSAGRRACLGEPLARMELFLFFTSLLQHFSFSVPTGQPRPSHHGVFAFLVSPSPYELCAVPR

Sequence of Histamine H3 receptor (Rattus norvegicus, UniProt Q9QYN8) (Q9QYN8 whole entry): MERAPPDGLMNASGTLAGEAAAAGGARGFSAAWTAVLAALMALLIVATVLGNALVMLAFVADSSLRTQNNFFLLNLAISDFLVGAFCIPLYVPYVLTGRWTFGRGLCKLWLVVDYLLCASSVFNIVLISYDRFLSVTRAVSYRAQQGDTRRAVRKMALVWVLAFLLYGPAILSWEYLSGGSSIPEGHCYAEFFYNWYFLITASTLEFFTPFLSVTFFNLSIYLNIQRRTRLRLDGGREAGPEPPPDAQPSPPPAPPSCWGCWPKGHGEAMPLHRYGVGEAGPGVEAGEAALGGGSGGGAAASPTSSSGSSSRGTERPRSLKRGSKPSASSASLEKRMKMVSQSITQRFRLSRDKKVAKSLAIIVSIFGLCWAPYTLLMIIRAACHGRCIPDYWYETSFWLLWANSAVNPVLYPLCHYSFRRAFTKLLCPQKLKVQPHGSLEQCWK
Sequence of Histamine H3 receptor (Homo sapiens, UniProt Q9Y5N1) (Q9Y5N1 whole entry): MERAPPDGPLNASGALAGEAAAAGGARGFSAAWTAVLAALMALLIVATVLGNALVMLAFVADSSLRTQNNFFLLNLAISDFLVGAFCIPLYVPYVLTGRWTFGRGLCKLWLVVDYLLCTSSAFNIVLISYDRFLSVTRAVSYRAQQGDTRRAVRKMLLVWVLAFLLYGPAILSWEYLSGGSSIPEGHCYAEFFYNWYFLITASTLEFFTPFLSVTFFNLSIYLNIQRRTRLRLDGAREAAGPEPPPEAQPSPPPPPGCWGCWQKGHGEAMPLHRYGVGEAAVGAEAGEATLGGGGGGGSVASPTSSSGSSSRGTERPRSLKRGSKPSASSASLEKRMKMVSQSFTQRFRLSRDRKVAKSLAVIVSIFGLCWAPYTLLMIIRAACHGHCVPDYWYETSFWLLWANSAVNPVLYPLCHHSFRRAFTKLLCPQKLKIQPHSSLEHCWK
Sequence of Cytochrome P450 3A4 (P08684 whole entry): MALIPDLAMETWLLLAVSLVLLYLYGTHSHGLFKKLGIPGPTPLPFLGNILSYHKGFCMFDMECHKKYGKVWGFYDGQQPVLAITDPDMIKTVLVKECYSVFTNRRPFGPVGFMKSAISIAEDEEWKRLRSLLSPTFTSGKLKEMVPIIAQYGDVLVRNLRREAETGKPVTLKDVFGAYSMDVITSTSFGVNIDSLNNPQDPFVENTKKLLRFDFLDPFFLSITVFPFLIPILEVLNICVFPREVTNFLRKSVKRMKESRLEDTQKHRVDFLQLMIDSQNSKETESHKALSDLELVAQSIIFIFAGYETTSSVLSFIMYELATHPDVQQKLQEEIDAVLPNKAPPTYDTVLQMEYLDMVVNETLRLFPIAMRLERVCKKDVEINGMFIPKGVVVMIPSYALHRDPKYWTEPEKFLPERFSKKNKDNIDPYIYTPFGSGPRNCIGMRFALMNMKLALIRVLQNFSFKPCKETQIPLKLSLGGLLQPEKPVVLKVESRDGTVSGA
Sequence of Histamine H4 receptor (Q9H3N8 whole entry): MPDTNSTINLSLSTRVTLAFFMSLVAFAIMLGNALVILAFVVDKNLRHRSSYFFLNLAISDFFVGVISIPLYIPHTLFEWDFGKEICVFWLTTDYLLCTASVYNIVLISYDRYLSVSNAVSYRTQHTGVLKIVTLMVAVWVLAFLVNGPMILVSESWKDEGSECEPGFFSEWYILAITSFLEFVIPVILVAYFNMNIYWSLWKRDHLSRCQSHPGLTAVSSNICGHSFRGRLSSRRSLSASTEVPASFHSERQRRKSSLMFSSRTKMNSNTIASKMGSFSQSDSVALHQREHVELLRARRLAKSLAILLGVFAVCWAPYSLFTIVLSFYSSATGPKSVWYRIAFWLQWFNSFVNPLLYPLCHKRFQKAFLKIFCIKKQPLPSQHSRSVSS
Sequence of Cytochrome P450 2C19 (P33261 whole entry): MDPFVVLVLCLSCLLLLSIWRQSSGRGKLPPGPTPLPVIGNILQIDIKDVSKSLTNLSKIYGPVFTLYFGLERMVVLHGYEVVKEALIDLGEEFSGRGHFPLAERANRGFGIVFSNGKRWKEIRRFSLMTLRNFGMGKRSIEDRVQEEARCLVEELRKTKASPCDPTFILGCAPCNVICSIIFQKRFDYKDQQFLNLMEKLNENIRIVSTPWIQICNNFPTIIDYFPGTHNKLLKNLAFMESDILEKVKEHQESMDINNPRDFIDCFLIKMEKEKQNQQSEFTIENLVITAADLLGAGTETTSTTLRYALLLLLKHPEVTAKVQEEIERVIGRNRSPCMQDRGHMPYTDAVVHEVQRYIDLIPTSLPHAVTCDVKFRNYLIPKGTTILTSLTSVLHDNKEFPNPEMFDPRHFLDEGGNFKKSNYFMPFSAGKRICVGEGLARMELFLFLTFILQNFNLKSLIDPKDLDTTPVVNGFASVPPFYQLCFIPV
Sequence of Histamine H3 receptor (Rattus norvegicus) (Q9QYN8 whole entry): as the sequence (Q9QYN8 whole entry) above
Sequence of Histamine H2 receptor (P25021 whole entry): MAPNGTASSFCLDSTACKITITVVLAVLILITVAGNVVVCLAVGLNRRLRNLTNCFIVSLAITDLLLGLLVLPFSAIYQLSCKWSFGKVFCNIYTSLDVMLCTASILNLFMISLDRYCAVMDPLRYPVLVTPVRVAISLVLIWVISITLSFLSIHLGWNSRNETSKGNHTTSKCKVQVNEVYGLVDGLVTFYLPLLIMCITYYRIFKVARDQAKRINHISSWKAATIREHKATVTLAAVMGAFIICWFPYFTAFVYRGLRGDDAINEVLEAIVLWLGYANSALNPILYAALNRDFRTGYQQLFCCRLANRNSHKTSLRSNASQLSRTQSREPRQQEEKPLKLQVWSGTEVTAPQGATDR
Sequence of Histamine H1 receptor (P35367 whole entry): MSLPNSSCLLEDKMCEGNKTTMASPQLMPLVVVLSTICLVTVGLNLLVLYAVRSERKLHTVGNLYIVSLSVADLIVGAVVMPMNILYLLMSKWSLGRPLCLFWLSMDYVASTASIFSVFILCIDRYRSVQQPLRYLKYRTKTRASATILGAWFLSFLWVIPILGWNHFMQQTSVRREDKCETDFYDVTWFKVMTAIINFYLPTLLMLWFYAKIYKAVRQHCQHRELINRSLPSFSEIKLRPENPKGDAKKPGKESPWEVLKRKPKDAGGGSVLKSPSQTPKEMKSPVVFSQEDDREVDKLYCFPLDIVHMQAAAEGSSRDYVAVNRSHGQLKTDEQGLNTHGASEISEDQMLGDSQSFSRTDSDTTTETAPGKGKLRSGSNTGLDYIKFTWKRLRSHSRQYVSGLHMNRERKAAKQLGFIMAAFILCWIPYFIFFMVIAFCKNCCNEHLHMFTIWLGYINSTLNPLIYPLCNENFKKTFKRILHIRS
Sequence of Cytochrome P450 2C9 (P11712 whole entry): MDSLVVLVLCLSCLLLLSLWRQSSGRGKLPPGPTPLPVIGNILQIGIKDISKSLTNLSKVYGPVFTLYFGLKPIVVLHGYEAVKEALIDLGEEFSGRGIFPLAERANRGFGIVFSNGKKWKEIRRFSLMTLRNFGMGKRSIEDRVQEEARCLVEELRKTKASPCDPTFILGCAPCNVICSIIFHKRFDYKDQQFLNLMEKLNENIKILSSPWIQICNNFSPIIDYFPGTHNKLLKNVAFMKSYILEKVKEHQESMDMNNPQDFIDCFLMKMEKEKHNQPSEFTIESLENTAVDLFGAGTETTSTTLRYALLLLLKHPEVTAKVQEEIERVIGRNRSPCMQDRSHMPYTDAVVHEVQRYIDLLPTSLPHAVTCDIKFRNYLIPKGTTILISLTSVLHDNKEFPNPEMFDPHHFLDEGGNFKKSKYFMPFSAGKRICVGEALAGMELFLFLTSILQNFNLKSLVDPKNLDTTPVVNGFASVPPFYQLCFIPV

In the case of C[C@@H](COc1ccc(-c2cn[nH]c(=O)c2)cc1)CN1CCC[C@H]1C, the Ki (Histamine H3 receptor [1]) is reported as 43 nM.
With C[C@@H]1CCCN1CCCOc1ccc(-c2cn[nH]c(=O)c2)cc1 the ED50 (Rattus norvegicus [2]) was 0.03 mg/kg, the Time (Rattus norvegicus [3]) was 191 min and the Activity (Rattus norvegicus [4]) was “Non-toxic”. For the same compound, the Cmax [5] was 401 ng/mL, the Ki (Histamine H3 receptor [6]) was 3 nM and the Activity [7] was “Active”. For the same compound, the fraction unbound at 1 h, 5 µM [8] was 0.8, the solubility [9] was “soluble” and the Ki (Histamine H3 receptor [1]) was 9 nM. The Activity (Rattus norvegicus [10]) was “Non-toxic”, the AUC(0-t) [11] was 1290 ng·h/mL and the permeability (Caco-2) was “permeable”. The Kp at 6 h [12] was 1.8, the fraction unbound at 1 h, 5 µM [13] was 0.8 and the Activity [14] was “Active”. For the same compound, the fraction unbound at 1 h, 5 µM [15] was 0.8, the Activity (Salmonella typhimurium) was “Non-toxic” and the bioavailability [16] was 22%. For the same compound, the Activity (Rattus norvegicus [17]) was “Dose-dependent effect”, the fraction unbound [18] was 0.45 and the Activity (Rattus norvegicus [19]) was 95%. The clearance [20] was 10 mL/min/kg, the IC50 [21] was 10000 nM and the fraction unbound at 1 h, 5 µM [22] was 0.8.
In the case of COCn1ncc(-c2ccc(OCCCN3CCC[C@H]3C)cc2)cc1=O, the IC50 (Cytochrome P450 1A2) is reported as greater than 30000 nM, the Cmax [5] is reported as 53 ng/mL and the Ki (Histamine H3 receptor [6]) is reported as 4 nM. For the same compound, the half-life [23] was greater than 40 min, the Ki (Histamine H2 receptor) was greater than 10000 nM and the half-life [24] was greater than 40 min. For the same compound, the Vd [25] was 3.2 L/kg, the half-life [26] was 24 min and the Ki (Histamine H3 receptor [1]) was 14 nM. For the same compound, the AUC(0-t) [11] was 42 ng·h/mL, the IC50 (Cytochrome P450 2C19) was greater than 30000 nM and the IC50 (Cytochrome P450 2C9) was greater than 30000 nM. It also gave a Ki (Histamine H4 receptor) greater than 10000 nM, an IC50 (Cytochrome P450 3A4) greater than 30000 nM and a bioavailability [16] of 6%. The Ki (Histamine H1 receptor) was greater than 10000 nM, the half-life [27] was greater than 40 min and the half-life [28] was greater than 40 min. For the same compound, the clearance [20] was 93 mL/min/kg and the IC50 (Cytochrome P450 2D6) was greater than 30000 nM.
C[C@H](COc1ccc(-c2cn[nH]c(=O)c2)cc1)CN1CCC[C@H]1C showed an IC50 (Cytochrome P450 1A2) greater than 30000 nM, a Cmax [5] of 187 ng/mL and a half-life [23] greater than 40 min. The Ki (Histamine H2 receptor) was greater than 10000 nM, the half-life [24] was greater than 40 min and the Vd [25] was 3.9 L/kg. For the same compound, the half-life [26] was 126 min, the Ki (Histamine H3 receptor [1]) was 4 nM and the AUC(0-t) [11] was 762 ng·h/mL. The IC50 (Cytochrome P450 2C19) was greater than 30000 nM, the IC50 (Cytochrome P450 2C9) was greater than 30000 nM and the Kp at 6 h [12] was 6.2. For the same compound, the Ki (Histamine H4 receptor) was greater than 10000 nM, the IC50 (Cytochrome P450 3A4) was greater than 30000 nM and the bioavailability [16] was 24%. For the same compound, the Ki (Histamine H1 receptor) was greater than 10000 nM, the half-life [27] was greater than 40 min and the half-life [28] was greater than 40 min. The clearance [20] was 21 mL/min/kg and the IC50 (Cytochrome P450 2D6) was greater than 30000 nM.
For C[C@@H](COc1ccc(-c2cn[nH]c(=O)c2)cc1)CN1CCCCC1, the Ki (Histamine H3 receptor [6]) was 47 nM and the Ki (Histamine H3 receptor [1]) was 131 nM.
Compound COc1cn[nH]c(=O)c1-c1ccc(OCCCN2CCC[C@H]2C)cc1 has a Ki (Histamine H3 receptor [6]) of 20 nM and a Ki (Histamine H3 receptor [1]) of 62 nM.
Compound C[C@H](COc1ccc(-c2cn[nH]c(=O)c2)cc1)CN1CCCCC1 has a Ki (Histamine H3 receptor [6]) of 25 nM and a Ki (Histamine H3 receptor [1]) of 34 nM.
With COCn1ncc(-c2ccc(OCCCN3CCC[C@H]3C)cc2)c(OC)c1=O the Ki (Histamine H3 receptor [6]) was 5 nM and the Ki (Histamine H3 receptor [1]) was 13 nM.
Work on COCn1ncc(OC)c(-c2ccc(OCCCN3CCC[C@H]3C)cc2)c1=O yielded a Ki (Histamine H3 receptor [6]) of 10 nM and a Ki (Histamine H3 receptor [1]) of 19 nM.
